Results published in ChEMBL document CHEMBL5338787, “Discovery of Novel Bruton's Tyrosine Kinase PROTACs with Enhanced Selectivity and Cellular Efficacy” (J Med Chem, 2023).
Calls of active or inactive are those of the source. The calls are words filed in the database; no cut-off is given here.

Experiments:
[1] = molecular target: T1, Protein cereblon/Tyrosine-protein kinase BTK (Homo sapiens, UniProt Q06187+Q96SW2); test: PROTAC activity at BTK/CRBN protein protein interaction in human Ramos cell assessed as degradation of BTK incubated for 17 hrs measured by Western blot analysis relative to control; format: cell-based
In short: (§1)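 Ramos or JeKo-1 cells (2 × 10^6 per well) were exposed for 17 h to 3000–0.15 nM PROTAC in 3-fold steps. Cells were lysed and analysed by western blot, with BTK normalised to β-actin. DC50 and Dmax come from the dose-response; DC50 is the mean ± SD of two independent experiments.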
Target sequence in this assay (Q06187 2-659 limits assumed): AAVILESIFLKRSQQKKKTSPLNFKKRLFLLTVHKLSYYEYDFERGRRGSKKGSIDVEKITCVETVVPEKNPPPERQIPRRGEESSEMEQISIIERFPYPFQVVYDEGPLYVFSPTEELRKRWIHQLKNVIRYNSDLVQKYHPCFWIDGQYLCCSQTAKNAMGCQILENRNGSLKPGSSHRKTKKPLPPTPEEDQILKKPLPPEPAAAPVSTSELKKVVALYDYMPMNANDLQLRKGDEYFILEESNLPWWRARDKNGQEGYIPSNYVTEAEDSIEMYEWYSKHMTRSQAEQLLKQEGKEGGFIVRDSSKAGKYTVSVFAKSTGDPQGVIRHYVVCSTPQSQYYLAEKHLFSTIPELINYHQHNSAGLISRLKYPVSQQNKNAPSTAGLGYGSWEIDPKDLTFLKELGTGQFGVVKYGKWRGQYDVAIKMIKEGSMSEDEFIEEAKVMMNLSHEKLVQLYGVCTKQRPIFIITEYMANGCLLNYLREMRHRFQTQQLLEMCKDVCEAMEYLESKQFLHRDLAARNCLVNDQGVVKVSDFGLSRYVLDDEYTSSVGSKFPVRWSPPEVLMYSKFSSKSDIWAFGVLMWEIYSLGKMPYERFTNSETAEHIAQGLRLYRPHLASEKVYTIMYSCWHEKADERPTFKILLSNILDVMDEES
Target sequence in this assay (Q96SW2 whole entry partner): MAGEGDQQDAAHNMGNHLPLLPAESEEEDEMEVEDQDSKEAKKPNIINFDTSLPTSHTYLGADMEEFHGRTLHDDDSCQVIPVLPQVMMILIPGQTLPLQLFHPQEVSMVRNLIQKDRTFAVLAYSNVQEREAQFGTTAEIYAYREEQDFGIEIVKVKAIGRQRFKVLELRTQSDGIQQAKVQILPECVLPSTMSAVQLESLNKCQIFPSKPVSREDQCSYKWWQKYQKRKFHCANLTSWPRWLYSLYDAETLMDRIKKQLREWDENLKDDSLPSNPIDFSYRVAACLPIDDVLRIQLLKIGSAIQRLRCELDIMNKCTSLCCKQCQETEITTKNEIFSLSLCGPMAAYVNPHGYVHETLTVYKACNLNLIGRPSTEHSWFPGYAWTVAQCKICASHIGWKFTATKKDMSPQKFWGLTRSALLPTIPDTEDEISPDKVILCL

[2] = molecular target: T1, Protein cereblon/Tyrosine-protein kinase BTK; test: PROTAC activity at BTK/CRBN protein protein interaction in human JeKo-1 cell assessed as degradation of BTK incubated for 17 hrs measured by Western blot analysis; format: cell-based; in short: as §1
Target sequence in this assay (Q06187 whole entry): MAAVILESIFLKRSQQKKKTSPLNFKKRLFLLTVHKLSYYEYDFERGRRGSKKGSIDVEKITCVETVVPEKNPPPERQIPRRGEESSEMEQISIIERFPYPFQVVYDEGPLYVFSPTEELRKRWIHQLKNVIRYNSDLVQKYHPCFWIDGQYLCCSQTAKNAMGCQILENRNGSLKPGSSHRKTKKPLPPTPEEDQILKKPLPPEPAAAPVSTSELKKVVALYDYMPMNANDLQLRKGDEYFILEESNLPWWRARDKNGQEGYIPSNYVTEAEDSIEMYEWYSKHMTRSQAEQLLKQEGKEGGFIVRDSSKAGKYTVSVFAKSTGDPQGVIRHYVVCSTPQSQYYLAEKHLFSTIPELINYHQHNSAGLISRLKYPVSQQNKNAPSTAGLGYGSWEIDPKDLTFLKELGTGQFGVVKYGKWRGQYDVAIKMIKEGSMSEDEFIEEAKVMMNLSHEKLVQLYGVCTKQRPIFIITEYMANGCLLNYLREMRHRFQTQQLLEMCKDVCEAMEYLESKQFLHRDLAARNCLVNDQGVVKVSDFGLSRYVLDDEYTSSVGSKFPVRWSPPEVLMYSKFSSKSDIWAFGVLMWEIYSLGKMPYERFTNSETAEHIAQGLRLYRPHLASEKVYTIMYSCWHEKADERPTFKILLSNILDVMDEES
Target sequence in this assay (Q96SW2 whole entry): as the sequence (Q96SW2 whole entry partner) above

[3] = molecular target: T1, Protein cereblon/Tyrosine-protein kinase BTK; test: PROTAC activity at BTK/CRBN protein protein interaction in human Ramos cell assessed as degradation of BTK incubated for 17 hrs measured by Western blot analysis; format: cell-based; in short: as §1
Target sequence in this assay (Q06187 whole entry): as the sequence (Q06187 whole entry) above
Target sequence in this assay (Q96SW2 whole entry): as the sequence (Q96SW2 whole entry partner) above

[4] = molecular target: T1, Protein cereblon/Tyrosine-protein kinase BTK; test: PROTAC activity at BTK/CRBN protein protein interaction in human JeKo-1 cell assessed as degradation of BTK incubated for 17 hrs measured by Western blot analysis relative to control; format: cell-based; in short: as §1
Target sequence in this assay (Q06187 2-659 limits assumed): as the sequence (Q06187 2-659 limits assumed) above
Target sequence in this assay (Q96SW2 whole entry partner): as the sequence (Q96SW2 whole entry partner) above

TMD8 [5] = test: Cytotoxicity against human TMD8 cells incubated for 48 hrs by celltitre glo 2.0 assay; format: functional, cell-based; conditions: TMD8, 48 h
[6] = molecular target: Tyrosine-protein kinase FRK (Homo sapiens) (UniProt P42685); test: Degradation of FRK in human TMD8 cells by measuring protein level at 111 nM for 6 hrs using label free proteomic analysis; format: cell-based
Chain of Tyrosine-protein kinase FRK (Homo sapiens) (P42685 whole entry): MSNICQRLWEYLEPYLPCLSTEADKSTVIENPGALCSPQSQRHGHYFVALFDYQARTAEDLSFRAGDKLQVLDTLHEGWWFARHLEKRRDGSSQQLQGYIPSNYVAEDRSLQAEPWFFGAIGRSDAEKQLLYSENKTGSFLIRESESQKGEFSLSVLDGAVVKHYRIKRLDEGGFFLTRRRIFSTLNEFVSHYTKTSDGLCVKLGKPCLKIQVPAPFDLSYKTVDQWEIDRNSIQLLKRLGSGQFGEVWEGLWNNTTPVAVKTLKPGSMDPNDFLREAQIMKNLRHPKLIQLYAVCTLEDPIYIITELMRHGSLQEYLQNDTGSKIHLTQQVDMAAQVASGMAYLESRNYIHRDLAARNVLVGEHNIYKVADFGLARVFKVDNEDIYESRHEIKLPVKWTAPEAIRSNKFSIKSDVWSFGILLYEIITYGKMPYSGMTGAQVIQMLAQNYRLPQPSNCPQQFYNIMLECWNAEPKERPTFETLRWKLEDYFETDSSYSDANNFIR
In short: (§2)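 TMD8 cells (2 × 10^6) given 111 nM or DMSO for 6 h in duplicate. Lysed in 5% SDS/50 mM TEAB pH 8.5. 200 μg protein reduced (10 mM DTT, 55 °C, 30 min), alkylated (50 mM iodoacetamide), S-Trap processed, then LC-MS/MS. Label-free matched-peptide quantitation against DMSO, human UniProt; Benjamini–Hochberg-corrected p-values.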

[7] = Cytotoxicity against human MINO cells incubated for 48 hrs by celltitre glo 2.0 assay; format: functional, cell-based
[8] = molecular target: Eukaryotic peptide chain release factor GTP-binding subunit ERF3A (Homo sapiens) (UniProt P15170); test: Degradation of […] in human TMD8 cells by measuring protein level at 111 nM for 6 hrs using label free proteomic analysis; format: cell-based; in short: as §2
Chain of Eukaryotic peptide chain release factor GTP-binding subunit ERF3A (Homo sapiens) (P15170 whole entry): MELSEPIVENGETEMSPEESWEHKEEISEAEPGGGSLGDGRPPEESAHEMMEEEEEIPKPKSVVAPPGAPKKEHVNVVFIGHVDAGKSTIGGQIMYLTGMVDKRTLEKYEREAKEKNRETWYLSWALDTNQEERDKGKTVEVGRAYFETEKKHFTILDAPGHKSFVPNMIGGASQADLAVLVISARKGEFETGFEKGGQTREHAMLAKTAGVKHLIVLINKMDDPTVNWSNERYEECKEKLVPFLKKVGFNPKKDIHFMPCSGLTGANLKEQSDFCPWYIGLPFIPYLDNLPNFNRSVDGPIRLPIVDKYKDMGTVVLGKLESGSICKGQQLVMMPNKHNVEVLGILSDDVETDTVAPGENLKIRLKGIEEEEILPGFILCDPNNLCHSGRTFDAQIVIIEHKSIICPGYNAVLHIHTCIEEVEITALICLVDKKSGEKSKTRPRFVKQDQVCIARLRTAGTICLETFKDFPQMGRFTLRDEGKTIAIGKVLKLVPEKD

[9] = molecular target: T2, Zinc finger protein 280D (Homo sapiens) (UniProt Q6N043); test: Degradation of […] in human TMD8 cells by measuring protein level at 111 nM for 6 hrs using label free proteomic analysis; format: cell-based; in short: as §2
T2 sequence (whole entry): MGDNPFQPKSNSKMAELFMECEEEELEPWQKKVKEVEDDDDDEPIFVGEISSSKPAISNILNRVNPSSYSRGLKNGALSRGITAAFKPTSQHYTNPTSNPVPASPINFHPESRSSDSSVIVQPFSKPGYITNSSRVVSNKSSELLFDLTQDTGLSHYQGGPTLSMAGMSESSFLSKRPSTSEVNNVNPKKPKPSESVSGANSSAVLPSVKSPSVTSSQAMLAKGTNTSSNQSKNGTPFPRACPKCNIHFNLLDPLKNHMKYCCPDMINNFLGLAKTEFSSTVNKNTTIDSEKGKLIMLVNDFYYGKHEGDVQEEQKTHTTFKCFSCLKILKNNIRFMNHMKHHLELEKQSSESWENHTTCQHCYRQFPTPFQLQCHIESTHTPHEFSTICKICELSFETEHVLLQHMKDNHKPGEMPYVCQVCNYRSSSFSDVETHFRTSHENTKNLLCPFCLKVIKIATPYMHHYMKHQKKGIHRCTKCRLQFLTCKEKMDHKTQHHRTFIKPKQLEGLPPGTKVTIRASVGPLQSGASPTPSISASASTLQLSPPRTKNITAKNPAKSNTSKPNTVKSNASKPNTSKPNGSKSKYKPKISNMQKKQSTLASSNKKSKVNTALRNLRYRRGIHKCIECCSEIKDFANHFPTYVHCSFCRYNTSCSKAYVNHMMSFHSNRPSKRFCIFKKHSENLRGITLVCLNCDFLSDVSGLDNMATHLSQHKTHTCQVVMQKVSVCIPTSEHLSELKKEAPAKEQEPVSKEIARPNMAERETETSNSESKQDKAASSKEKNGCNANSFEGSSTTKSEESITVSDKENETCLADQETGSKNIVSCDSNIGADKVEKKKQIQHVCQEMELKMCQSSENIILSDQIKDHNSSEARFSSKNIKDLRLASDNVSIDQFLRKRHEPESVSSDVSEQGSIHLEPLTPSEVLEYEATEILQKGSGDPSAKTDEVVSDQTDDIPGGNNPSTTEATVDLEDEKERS

[10] = molecular target: Tyrosine-protein kinase CSK (Homo sapiens) (UniProt P41240); test: Degradation of CSK in human TMD8 cells by measuring protein level at 111 nM for 6 hrs using label free proteomic analysis; format: cell-based; in short: as §2
Chain of Tyrosine-protein kinase CSK (Homo sapiens) (P41240 2-450 limits assumed): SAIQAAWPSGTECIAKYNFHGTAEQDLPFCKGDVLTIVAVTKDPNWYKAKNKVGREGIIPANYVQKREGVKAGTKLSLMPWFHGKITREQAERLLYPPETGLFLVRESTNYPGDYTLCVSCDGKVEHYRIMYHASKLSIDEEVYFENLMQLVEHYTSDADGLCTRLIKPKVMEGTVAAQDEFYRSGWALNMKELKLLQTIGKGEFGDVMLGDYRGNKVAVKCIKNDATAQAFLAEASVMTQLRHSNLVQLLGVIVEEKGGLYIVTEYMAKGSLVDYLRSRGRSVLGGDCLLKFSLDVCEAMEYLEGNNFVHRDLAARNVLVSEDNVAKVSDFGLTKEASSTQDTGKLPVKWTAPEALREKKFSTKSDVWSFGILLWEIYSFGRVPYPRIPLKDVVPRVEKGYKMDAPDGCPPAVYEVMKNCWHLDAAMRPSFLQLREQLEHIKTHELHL

[11] = molecular target: Zinc finger protein Aiolos (Homo sapiens) (UniProt Q9UKT9); test: Degradation of IKZF3 in human TMD8 cells by measuring protein level at 111 nM for 6 hrs using label free proteomic analysis; format: cell-based; in short: as §2
Chain of Zinc finger protein Aiolos (Homo sapiens) (Q9UKT9 whole entry): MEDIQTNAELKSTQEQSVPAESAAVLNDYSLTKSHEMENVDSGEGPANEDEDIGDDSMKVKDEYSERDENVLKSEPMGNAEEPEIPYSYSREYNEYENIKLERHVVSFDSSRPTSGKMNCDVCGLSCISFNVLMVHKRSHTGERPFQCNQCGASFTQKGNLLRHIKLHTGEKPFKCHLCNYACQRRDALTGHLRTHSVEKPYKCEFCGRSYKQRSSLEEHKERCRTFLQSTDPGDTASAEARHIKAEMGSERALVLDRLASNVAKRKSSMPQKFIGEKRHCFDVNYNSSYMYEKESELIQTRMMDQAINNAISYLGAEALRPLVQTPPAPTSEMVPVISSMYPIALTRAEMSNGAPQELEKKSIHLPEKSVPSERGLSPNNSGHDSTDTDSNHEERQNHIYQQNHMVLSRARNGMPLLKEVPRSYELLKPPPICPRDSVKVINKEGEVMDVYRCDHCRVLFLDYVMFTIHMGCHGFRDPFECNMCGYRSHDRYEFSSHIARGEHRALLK

[12] = molecular target: DNA-binding protein Ikaros (Homo sapiens) (UniProt Q13422); test: Degradation of IKZF1 in human TMD8 cells by measuring protein level at 111 nM for 6 hrs using label free proteomic analysis; format: cell-based; in short: as §2
Chain of DNA-binding protein Ikaros (Homo sapiens) (Q13422 whole entry): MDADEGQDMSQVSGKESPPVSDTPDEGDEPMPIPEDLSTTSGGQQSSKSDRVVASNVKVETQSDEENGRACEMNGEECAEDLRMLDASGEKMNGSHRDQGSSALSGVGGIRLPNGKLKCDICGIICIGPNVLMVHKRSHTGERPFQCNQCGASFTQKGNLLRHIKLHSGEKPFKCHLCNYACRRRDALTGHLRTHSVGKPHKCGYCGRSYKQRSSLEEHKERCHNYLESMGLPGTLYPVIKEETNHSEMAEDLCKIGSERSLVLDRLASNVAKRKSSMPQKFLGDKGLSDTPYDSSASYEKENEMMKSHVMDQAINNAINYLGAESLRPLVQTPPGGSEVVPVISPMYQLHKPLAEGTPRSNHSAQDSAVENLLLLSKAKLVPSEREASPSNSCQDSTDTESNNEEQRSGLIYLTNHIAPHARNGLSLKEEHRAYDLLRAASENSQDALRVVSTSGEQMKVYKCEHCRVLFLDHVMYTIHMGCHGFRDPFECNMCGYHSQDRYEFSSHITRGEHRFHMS

[13] = molecular target: T3, Tyrosine-protein kinase BTK (Homo sapiens, UniProt Q06187); test: Binding affinity to full length BTK (unknown origin) assessed as dissociation constant measured at 37 degree C by TR-FRET assay
T3 sequence (Q06187 whole entry): as the sequence (Q06187 whole entry) above

[14] = molecular target: T3, Tyrosine-protein kinase BTK; test: Inhibition of BTK in HEK293 cells using NanoGlo substrate incubated for 2 hrs by NanoBRET assay; format: cell-based
Protein cereblon = Protein cereblon (Homo sapiens, UniProt Q96SW2); test: Inhibition of CRBN in HEK293 cells using NanoGlo substrate incubated for 2 hrs by NanoBRET assay; format: cell-based
Chain of Protein cereblon (Q96SW2 whole entry, the tested form may be a part): as the sequence (Q96SW2 whole entry partner) above

[15] = molecular target: T1, Protein cereblon/Tyrosine-protein kinase BTK; test: PROTAC activity at Halo-tagged CRBN/NanoLuc fusion tagged BTK transfected in HEK293 cells assessed as degradation of BTK by measuring ternary complex formation using NanoGlo substrate preincubated with proteasome inhibitor MG-132 for 30 mins followed by compound and substrate addition incubated for 2.5 hrs measured by NANOBRET assay relative to 4-((2-((S)-4-(6-((2'-(7,7-Dimethyl-1-oxo-1,3,4,6,7,8-hexahydro-2H-cyclopenta[4,5]pyrrolo[1,2-a]pyrazin-2-yl)-3'-(hydroxymethyl)-1-methyl-6-oxo-1,6-dihydro-[3,4'-bipyridin]-5-yl)amino)pyridin-3-yl)-3-methylpiperazin-1-yl)-2-oxoethyl)amino)-2-(2,6-dioxopiperidin-3-yl)isoindoline-1,3-dione; format: cell-based; set-up: scale not given: the % may be the effect or the level left
Target sequence in this assay (Q06187 2-659 limits assumed): as the sequence (Q06187 2-659 limits assumed) above
Target sequence in this assay (Q96SW2 whole entry partner): as the sequence (Q96SW2 whole entry partner) above

[16] = molecular target: T3, Tyrosine-protein kinase BTK; test: Potency index, ratio of test compound Kd to GDC-0853 Kd for full length BTK (unknown origin)
TMD8 [17] = test: Induction of apoptosis in human TMD8 cells measured after 48 hrs by Annexin-V/propidium iodide staining based flow cytometric analysis; format: functional, cell-based; conditions: dose 0.15-3000 nM
In short: (§3)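 Cells plated at 2 × 10^6 per well and treated 48 h at 3,000–0.15 nM (3-fold dilutions) or 1% DMSO. Harvested, washed in cold PBS, stained with Annexin V Alexa Fluor 488/propidium iodide, analysed by flow cytometry for % live, apoptotic and necrotic cells. Mean of two independent experiments.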

MINO [18] = test: Induction of apoptosis in human MINO cells at 0.15 to 3000 nM for 48 hrs by Annexin-V/propidium iodide staining based flow cytometric analysis; format: functional, cell-based; conditions: dose 0.15-3000 nM; in short: as §3
MINO [19] = test: Induction of apoptosis in human MINO cells measured after 48 hrs by Annexin-V/propidium iodide staining based flow cytometric analysis; format: functional, cell-based; conditions: dose 0.15-3000 nM; in short: as §3

| Emax [1] [%] | DC50 [2] [nM] | DC50 [3] [nM] | Emax [4] [%] | Compound | other results |
| --- | --- | --- | --- | --- | --- |
| 95.7 | 1 | 0.9 | 97.4 | C[C@H]1CN(C(=O)CCCNc2cccc3c2C(=O)N(C2CCC(=O)NC2=O)C3=O)CCN1c1ccc(Nc2cc(-c3ccnc(N4CCn5c(cc6c5CC(C)(C)C6)C4=O)c3CO)cn(C)c2=O)nc1 (stereo not given in full) |  |
|  |  |  |  | Nc1ncnc2c1c(-c1ccc(Oc3ccccc3)cc1)nn2[C@@H]1CCCN(C(=O)c2cn(CCOCCOCCOCCNc3cccc4c3C(=O)N(C3CCC(=O)NC3=O)C4=O)nn2)C1 (stereo not given in full) | IC50 (TMD8 [5]): 15 nM; Activity [6]: Active; IC50 [7]: 10.4 nM; Activity [8]: inactive; Activity [9]: Active; Activity [10]: Active; Activity [11]: Active; Activity [12]: Active |
| 96.1 | 4.1 | 1.3 | 95.1 | C[C@H]1CN(C(=O)CCOCCOCCNc2cccc3c2C(=O)N(C2CCC(=O)NC2=O)C3=O)CCN1c1ccc(Nc2cc(-c3ccnc(N4CCn5c(cc6c5CC(C)(C)C6)C4=O)c3CO)cn(C)c2=O)nc1 (stereo not given in full) |  |
| 30.1 | > 3000 | > 3000 | 30 | C[C@H]1CN(C(=O)c2cccc3c2C(=O)N(C2CCC(=O)NC2=O)C3=O)CCN1c1ccc(Nc2cc(-c3ccnc(N4CCn5c(cc6c5CC(C)(C)C6)C4=O)c3CO)cn(C)c2=O)nc1 (stereo not given in full) | Kd [13]: 0.86 nM; IC50 [14]: 320 nM; IC50 (Protein cereblon): 7000 nM; Activity [15]: 0%; Ratio [16]: 3 |
| 89 | 348 | 113 | 89.8 | C[C@H]1CN(C(=O)CCCCCCCCCCCNc2cccc3c2C(=O)N(C2CCC(=O)NC2=O)C3=O)CCN1c1ccc(Nc2cc(-c3ccnc(N4CCn5c(cc6c5CC(C)(C)C6)C4=O)c3CO)cn(C)c2=O)nc1 (stereo not given in full) | Kd [13]: 107 nM; IC50 [14]: 3200 nM; IC50 (Protein cereblon): 5000 nM; Activity [15]: 75%; Ratio [16]: 300 |
| 94 | 32.1 | 31.2 | 97.1 | C[C@H]1CN(C(=O)CCCCCCCCCNc2cccc3c2C(=O)N(C2CCC(=O)NC2=O)C3=O)CCN1c1ccc(Nc2cc(-c3ccnc(N4CCn5c(cc6c5CC(C)(C)C6)C4=O)c3CO)cn(C)c2=O)nc1 (stereo not given in full) |  |
| 97.3 | 0.8 | 0.9 | 97.6 | C[C@H]1CN(C(=O)CNc2ccc3c(c2)C(=O)N(C2CCC(=O)NC2=O)C3=O)CCN1c1ccc(Nc2cc(-c3ccnc(N4CCn5c(cc6c5CC(C)(C)C6)C4=O)c3CO)cn(C)c2=O)nc1 (stereo not given in full) |  |
|  |  |  |  | C[C@H]1CN(C2COC2)CCN1c1ccc(Nc2cc(-c3ccnc(N4CCn5c(cc6c5CC(C)(C)C6)C4=O)c3CO)cn(C)c2=O)nc1 [FENEBRUTINIB] | Activity (TMD8 [17]): Dose-Dependent Effect; IC50 [7]: 7.8 nM; Activity (MINO [18]): inactive |
| 95.6 | 9.7 | 7 | 96.9 | C[C@H]1CN(CCCCCCOCCOCC(=O)Nc2cccc3c2C(=O)N(C2CCC(=O)NC2=O)C3=O)CCN1c1ccc(Nc2cc(-c3ccnc(N4CCn5c(cc6c5CC(C)(C)C6)C4=O)c3CO)cn(C)c2=O)nc1 (stereo not given in full) |  |
|  |  |  |  | Nc1cccc2c1C(=O)N(C1CCC(=O)NC1=O)C2=O (stereo not given) | Activity (MINO [19]): Dose-Dependent Effect |
